Source: ChEMBL document CHEMBL2151019, “Potent and selective inhibitors of PI3Kδ: obtaining isoform selectivity from the affinity pocket and tryptophan shelf” (Bioorg Med Chem Lett, 2012)

Tests used:
[1] = molecular target: T1, Phosphatidylinositol 4,5-bisphosphate 3-kinase catalytic subunit delta isoform (Homo sapiens, UniProt O00329); test: Inhibition of PI3Kdelta-mediated AKT phosphorylation in B cells in presence of human serum; type: cell-based
T1 sequence (O00329 whole entry): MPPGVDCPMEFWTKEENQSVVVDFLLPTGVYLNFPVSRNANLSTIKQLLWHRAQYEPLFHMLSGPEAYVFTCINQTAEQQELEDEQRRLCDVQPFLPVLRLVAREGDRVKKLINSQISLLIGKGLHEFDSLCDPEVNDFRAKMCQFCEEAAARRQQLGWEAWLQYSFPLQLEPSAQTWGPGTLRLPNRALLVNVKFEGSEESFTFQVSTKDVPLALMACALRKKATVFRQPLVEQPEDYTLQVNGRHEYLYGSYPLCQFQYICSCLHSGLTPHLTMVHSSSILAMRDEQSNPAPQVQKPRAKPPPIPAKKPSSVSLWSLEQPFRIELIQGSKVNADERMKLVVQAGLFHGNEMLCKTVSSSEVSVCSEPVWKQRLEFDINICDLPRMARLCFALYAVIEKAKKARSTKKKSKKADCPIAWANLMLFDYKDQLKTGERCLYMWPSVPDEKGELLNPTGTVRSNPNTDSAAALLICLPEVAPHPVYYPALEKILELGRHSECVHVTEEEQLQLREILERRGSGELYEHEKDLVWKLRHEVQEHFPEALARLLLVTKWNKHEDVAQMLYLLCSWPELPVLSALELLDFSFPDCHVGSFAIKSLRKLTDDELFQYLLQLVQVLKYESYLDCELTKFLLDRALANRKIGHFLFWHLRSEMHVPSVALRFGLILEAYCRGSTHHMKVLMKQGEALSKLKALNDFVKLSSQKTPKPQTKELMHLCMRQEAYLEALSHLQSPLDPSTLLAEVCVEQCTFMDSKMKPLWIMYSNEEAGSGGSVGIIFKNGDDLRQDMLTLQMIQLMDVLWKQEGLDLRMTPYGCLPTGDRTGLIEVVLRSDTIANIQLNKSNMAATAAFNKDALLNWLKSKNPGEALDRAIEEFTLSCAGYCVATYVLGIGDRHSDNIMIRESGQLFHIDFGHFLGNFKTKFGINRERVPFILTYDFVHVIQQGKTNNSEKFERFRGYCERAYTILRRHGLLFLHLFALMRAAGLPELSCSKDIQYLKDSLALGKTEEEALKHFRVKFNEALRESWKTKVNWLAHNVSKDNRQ
Summary of the method: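 Cellular assay in the PI3Kδ-dependent B-cell cancer line Ri-1. Downstream pAKT measured with human serum added (serum-shifted); IC50 determined.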

[2] = Selectivity ratio of IC50 for PI3Kbeta to IC50 for PI3Kdelta
Summary of the method: (§1)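 Ratios of biochemical IC50 values, each against the PI3Kδ IC50. Both IC50s come from the fluorescence polarization assay monitoring PIP2-to-PIP3 conversion by each Class I isoform.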

[3] = Selectivity ratio of IC50 for PI3Kgamma to IC50 for PI3Kdelta; summary of the method: as §1
[4] = Selectivity ratio of IC50 for PI3Kalpha to IC50 for PI3Kdelta; summary of the method: as §1
[5] = molecular target: T1, Phosphatidylinositol 4,5-bisphosphate 3-kinase catalytic subunit delta isoform; test: Inhibition of PI3K p110delta using PIP2 as substrate assessed as PIP3 formation by fluorescence polarization assay
Summary of the method: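 Biochemical fluorescence polarization assay following conversion of PIP2 to PIP3 by PI3Kδ; IC50 determined.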

[6] = Cmax in Sprague-Dawley rat at 5 mg/kg, po; type: ADME, organism-based; parameters: dose 5 mg/kg, route oral; conditions: in vivo
Summary of the method: (§2)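 Oral dosing in male Sprague–Dawley rats used an MCT suspension (0.5% methylcellulose/0.2% Tween-80). Cmax, AUC and terminal half-life were taken from plasma concentration–time curves.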

[7] = AUC in CD1 mouse at 5 mg/kg, po; type: ADME, organism-based; parameters: dose 5 mg/kg, route oral; conditions: plasma
Summary of the method: (§3)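 Female CD-1 mice were given a 5 mg/kg oral dose as an MCT suspension (0.5% methylcellulose/0.2% Tween-80). Cmax, AUC and half-life came from the plasma concentration–time profiles.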

[8] = Cmax in Sprague-Dawley rat at 10 mg/kg, po; type: ADME, organism-based; parameters: dose 10 mg/kg, route oral; conditions: in vivo; summary of the method: as §2
[9] = Cmax in BALB/c mouse at 20 mg/kg, po; type: ADME, organism-based; parameters: dose 20 mg/kg, route oral; conditions: in vivo
Summary of the method: (§4)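 Female Balb/c mice received the compound orally as a suspension in 0.5% methylcellulose/0.2% Tween-80 (MCT). Plasma concentration–time profiles were used to derive Cmax, AUC and terminal half-life.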

[10] = Clearance in CD1 mouse at 1 mg/kg, iv; type: ADME, organism-based; parameters: dose 1 mg/kg, route intravenous; conditions: in vivo
[11] = Half life in BALB/c mouse at 20 mg/kg, po; type: ADME, organism-based; parameters: dose 20 mg/kg, route oral; conditions: in vivo; summary of the method: as §4
[12] = Oral bioavailability in Sprague-Dawley rat at 5 mg/kg; type: ADME, organism-based; conditions: in vivo
Summary of the method: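 Male Sprague–Dawley rats received an IV dose of 1 mg/kg in 5% DMSO/5% Cremophor and an oral dose of 5 mg/kg as an MCT suspension (0.5% methylcellulose/0.2% Tween-80). Plasma exposure was compared between the two routes.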

[13] = AUC in BALB/c mouse at 40 mg/kg, po; type: ADME, organism-based; parameters: dose 40 mg/kg, route oral; conditions: plasma; summary of the method: as §4
[14] = Cmax in BALB/c mouse at 40 mg/kg, po; type: ADME, organism-based; parameters: dose 40 mg/kg, route oral; conditions: in vivo; summary of the method: as §4
[15] = Clearance in Sprague-Dawley rat at 1 mg/kg, iv; type: ADME, organism-based; parameters: dose 1 mg/kg, route intravenous; conditions: in vivo
Summary of the method: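 Male Sprague–Dawley rats received 1 mg/kg intravenously in 5% DMSO/5% Cremophor. In vivo clearance was derived from plasma concentrations over time.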

[16] = Half life in BALB/c mouse at 40 mg/kg, po; type: ADME, organism-based; parameters: dose 40 mg/kg, route oral; conditions: in vivo; summary of the method: as §4
[17] = Half life in CD1 mouse at 5 mg/kg, po; type: ADME, organism-based; parameters: dose 5 mg/kg, route oral; conditions: in vivo; summary of the method: as §3
[18] = AUC in BALB/c mouse at 20 mg/kg, po; type: ADME, organism-based; parameters: dose 20 mg/kg, route oral; conditions: plasma; summary of the method: as §4
[19] = Cmax in CD1 mouse at 5 mg/kg, po; type: ADME, organism-based; parameters: dose 5 mg/kg, route oral; conditions: in vivo; summary of the method: as §3
[20] = Half life in Sprague-Dawley rat at 5 mg/kg, po; type: ADME, organism-based; parameters: dose 5 mg/kg, route oral; conditions: in vivo; summary of the method: as §2
[21] = Half life in Sprague-Dawley rat at 10 mg/kg, po; type: ADME, organism-based; parameters: dose 10 mg/kg, route oral; conditions: in vivo; summary of the method: as §2
[22] = Oral bioavailability in CD1 mouse at 5 mg/kg; type: ADME, organism-based; conditions: in vivo
Summary of the method: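 Female CD-1 mice received an IV dose of 1 mg/kg in 5% DMSO/5% Cremophor and an oral dose of 5 mg/kg as an MCT suspension (0.5% methylcellulose/0.2% Tween-80). Plasma exposure was compared between the two routes.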

[23] = Volume of distribution at steady state in Sprague-Dawley rat at 1 mg/kg, iv; type: ADME, organism-based; parameters: dose 1 mg/kg, route intravenous; conditions: in vivo, read-out: Vdss
Summary of the method: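 Male Sprague–Dawley rats were given 1 mg/kg IV in 5% DMSO/5% Cremophor. Pharmacokinetic parameters were taken from plasma concentrations over time.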

[24] = AUC in Sprague-Dawley rat at 5 mg/kg, po; type: ADME, organism-based; parameters: dose 5 mg/kg, route oral; conditions: plasma; summary of the method: as §2
[25] = Volume of distribution at steady state in CD1 mouse at 1 mg/kg, iv; type: ADME, organism-based; parameters: dose 1 mg/kg, route intravenous; conditions: in vivo, read-out: Vdss
Summary of the method: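 Single IV dose of 1 mg/kg in 5% DMSO/5% Cremophor to female CD-1 mice. Pharmacokinetic parameters were taken from plasma concentrations over time.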

[26] = Half life in Sprague-Dawley rat at 30 mg/kg, po; type: ADME, organism-based; parameters: dose 30 mg/kg, route oral; conditions: in vivo; summary of the method: as §2
[27] = Cmax in Sprague-Dawley rat at 30 mg/kg, po; type: ADME, organism-based; parameters: dose 30 mg/kg, route oral; conditions: in vivo; summary of the method: as §2
[28] = AUC in Sprague-Dawley rat at 30 mg/kg, po; type: ADME, organism-based; parameters: dose 30 mg/kg, route oral; conditions: plasma; summary of the method: as §2
[29] = AUC in Sprague-Dawley rat at 10 mg/kg, po; type: ADME, organism-based; parameters: dose 10 mg/kg, route oral; conditions: plasma; summary of the method: as §2

OCc1ccc2nc(-c3c(F)ccc4[nH]ccc34)nc(N3CCOCC3)c2n1
IC50 [1]: 145 nM
Ratio IC50 [2]: 3.7
Ratio IC50 [3]: 38
Ratio IC50 [4]: 14
IC50 [5]: 27 nM

CC(C)(O)C1CCN(Cc2ccc3nc(-c4cnc(N)nc4)nc(N4CCOCC4)c3n2)CC1
IC50 [1]: 145 nM
Ratio IC50 [2]: 73
Ratio IC50 [3]: 43
Ratio IC50 [4]: 5.4
IC50 [5]: 2.6 nM

CC(C)(O)C1CCN(Cc2cc3nc(-c4c(F)ccc5[nH]ccc45)nc(N4CCOCC4)c3s2)CC1
Ratio IC50 [2]: 110
Ratio IC50 [3]: 910
Ratio IC50 [4]: 170
IC50 [5]: 4 nM

Fc1ccc2[nH]ccc2c1-c1nc(N2CCOCC2)c2nc(CN3CCOCC3)ccc2n1
IC50 [1]: 67 nM
Ratio IC50 [2]: 13
Ratio IC50 [3]: 120
Ratio IC50 [4]: 58
IC50 [5]: 12 nM

CC(C)(O)C1CCN(Cc2nc3c(N4CCOCC4)nc(-c4c(F)ccc5[nH]ccc45)nc3s2)CC1
Ratio IC50 [2]: 200
Ratio IC50 [3]: 1400
Ratio IC50 [4]: 220
IC50 [5]: 0.6 nM

CC(C)(O)C1CCN(Cc2ccc3nc(-c4cccc5[nH]ncc45)nc(N4CCOCC4)c3n2)CC1
IC50 [1]: 480 nM
Ratio IC50 [2]: 78
Ratio IC50 [3]: 260
Ratio IC50 [4]: 22

CC(C)(O)C1CCN(Cc2nc3nc(-c4c(F)ccc5[nH]ccc45)nc(N4CCOCC4)c3[nH]2)CC1
IC50 [5]: 1.9 nM

CC(C)(O)C1CCN(Cc2ccc3nc(-c4cccc5[nH]ccc45)nc(N4CCOCC4)c3n2)CC1
IC50 [1]: 55 nM
Ratio IC50 [2]: 210
Ratio IC50 [3]: 610
Ratio IC50 [4]: 370

CC(C)(O)C1CCN(Cc2nc3c(N4CCOCC4)nc(-c4c(F)ccc5[nH]ccc45)nc3[nH]2)CC1
Ratio IC50 [2]: 140
Ratio IC50 [3]: 1500
Ratio IC50 [4]: 330

CC(C)(O)C1CCN(Cc2ccc3nc(-c4c(F)ccc5[nH]ccc45)nc(N4CCOCC4)c3n2)CC1
Cmax [6]: 500 nM
AUC [7]: 2.5 µM·h
Cmax [8]: 1200 nM
Cmax [9]: 3900 nM
clearance [10]: 53 mL/min/kg
half-life [11]: 2.9 h
bioavailability [12]: 90%
AUC [13]: 63 µM·h
Cmax [14]: 14000 nM
clearance [15]: 59 mL/min/kg
half-life [16]: 5 h
half-life [17]: 2.6 h
AUC [18]: 13 µM·h
Cmax [19]: 900 nM
half-life [20]: 2.6 h
half-life [21]: 3.8 h
bioavailability [22]: 80%
Vd [23]: 8.8 L/kg
AUC [24]: 2.6 µM·h
Vd [25]: 4.9 L/kg
half-life [26]: 4.8 h
Cmax [27]: 4700 nM
AUC [28]: 46 µM·h
AUC [29]: 11 µM·h
